Assay results published in ChEMBL document CHEMBL1687824, “Overexpression of patA and patB, which encode ABC transporters, is associated with fluoroquinolone resistance in clinical isolates of Streptococcus pneumoniae” (2011).
Converted amounts (≈) assume the structure as drawn.

How the values were obtained:
Assay type in all cases: functional
Streptococcus pneumoniae [1] = assay: Antibacterial activity against Streptococcus pneumoniae M315 overexpressing patA, patB and inactivated patA with single mutation by standardized agar doubling dilution method in presence of 20 ug/ml reserpine efflux pump inhibitor
Summary of the method: (§1)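 MICs determined by BSAC standardized agar doubling dilution. Strains were grown in brain heart infusion broth for 24 h at 37°C in 5% CO2. Inhibitor arms had reserpine at 20 μg/ml or sodium orthovanadate at 50 μM in the agar. Mutants were made by transforming magellan2 insertion amplimers into clinical isolates and selecting on spectinomycin 100 mg/liter, with a no-DNA spontaneous-mutation control.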

Streptococcus pneumoniae [2] = assay: Antibacterial activity against Streptococcus pneumoniae M317 overexpressing patA, patB and inactivated patB with single mutation by standardized agar doubling dilution method
Summary of the method: (§2)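 MICs were determined by agar doubling dilution following BSAC guidelines, with no efflux inhibitor. Strains were grown in brain heart infusion broth for 24 h at 37°C in 5% CO2. Species identity was confirmed by Gram stain, optochin sensitivity and capsule test. Control strain R6 was tested alongside.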

Streptococcus pneumoniae [3] = assay: Antibacterial activity against Streptococcus pneumoniae M301 overexpressing patA, patB and inactivated patA with single mutation by standardized agar doubling dilution method in presence of 20 ug/ml reserpine efflux pump inhibitor; summary of the method: as §1
Streptococcus pneumoniae [4] = assay: Antibacterial activity against Streptococcus pneumoniae M315 overexpressing patA, patB and inactivated patA with single mutation by standardized agar doubling dilution method in presence of 50 uM sodium orthovanadate efflux pump inhibitor
Summary of the method: (§3)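 MICs were determined by BSAC agar doubling dilution in the presence of sodium orthovanadate at 50 μM. Cultures were grown in BHI broth for 24 h at 37°C in 5% CO2, with R6 as control. Synergy was defined as an MIC reduction of ≥2 dilutions with the inhibitor present.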

Streptococcus pneumoniae [5] = assay: Antibacterial activity against Streptococcus pneumoniae M317 overexpressing patA, patB and inactivated patB with single mutation by standardized agar doubling dilution method in presence of 50 uM sodium orthovanadate efflux pump inhibitor; summary of the method: as §3
Streptococcus pneumoniae [6] = assay: Antibacterial activity against Streptococcus pneumoniae M311B overexpressing patA, patB and inactivated patB with single mutation by standardized agar doubling dilution method; summary of the method: as §1
Streptococcus pneumoniae [7] = assay: Antibacterial activity against Streptococcus pneumoniae M303 overexpressing patA, patB and inactivated patA with single mutation by standardized agar doubling dilution method in presence of 50 uM sodium orthovanadate efflux pump inhibitor; summary of the method: as §1
Streptococcus pneumoniae [8] = assay: Antibacterial activity against fluoroquinolone-resistant Streptococcus pneumoniae M98 FQ-R overexpressing patA, patB by standardized agar doubling dilution method in presence of 20 ug/ml reserpine efflux pump inhibitor
Summary of the method: (§4)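 MIC by agar doubling dilution per BSAC guidelines; strains pregrown in brain heart infusion broth 24 h, 37°C, 5% CO2. MICs measured alone and with efflux pump inhibitors reserpine (20 μg/ml) or sodium orthovanadate (50 μM); synergy defined as ≥2-dilution MIC reduction in presence of inhibitor.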

Streptococcus pneumoniae [9] = assay: Antibacterial activity against fluoroquinolone, dye-resistant Streptococcus pneumoniae M296 overexpressing patA, patB by standardized agar doubling dilution method
Summary of the method: (§5)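 MIC by agar doubling dilution following BSAC guidelines. Strains grown in brain heart infusion broth 24 h at 37°C in 5% CO2. Where an efflux pump inhibitor applies, MIC redetermined with reserpine at 20 μg/ml or sodium orthovanadate at 50 μM. Synergy taken as a fall in MIC of ≥2 dilutions with inhibitor present. Dye resistance defined relative to R6 (both dyes ≥2 dilutions higher).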

Streptococcus pneumoniae [10] = assay: Antibacterial activity against fluoroquinolone, dye-resistant Streptococcus pneumoniae by standardized agar doubling dilution method in presence of 20 ug/ml reserpine efflux pump inhibitor; summary of the method: as §5
Streptococcus pneumoniae [11] = assay: Antibacterial activity against Streptococcus pneumoniae M309 overexpressing patA, patB and inactivated patB with single mutation by standardized agar doubling dilution method; summary of the method: as §1
Streptococcus pneumoniae [12] = assay: Antibacterial activity against fluoroquinolone, dye-susceptible Streptococcus pneumoniae by standardized agar doubling dilution method in presence of 20 ug/ml reserpine efflux pump inhibitor; summary of the method: as §5
Streptococcus pneumoniae [13] = assay: Antibacterial activity against fluoroquinolone-resistant Streptococcus pneumoniae M100 FQ-R overexpressing patA, patB by standardized agar doubling dilution method; summary of the method: as §4
Streptococcus pneumoniae [14] = assay: Antibacterial activity against Streptococcus pneumoniae M298 overexpressing patA, patB and inactivated patA with single mutation by standardized agar doubling dilution method in presence of 20 ug/ml reserpine efflux pump inhibitor; summary of the method: as §1
Streptococcus pneumoniae [15] = assay: Antibacterial activity against fluoroquinolone, dye-resistant Streptococcus pneumoniae M45 overexpressing patA, patB by standardized agar doubling dilution method; summary of the method: as §5
Streptococcus pneumoniae [16] = assay: Antibacterial activity against Streptococcus pneumoniae M304 overexpressing patA, patB and inactivated patA with single mutation by standardized agar doubling dilution method in presence of 20 ug/ml reserpine efflux pump inhibitor; summary of the method: as §1
Streptococcus pneumoniae [17] = assay: Antibacterial activity against fluoroquinolone, dye-resistant Streptococcus pneumoniae M296 overexpressing patA, patB by standardized agar doubling dilution method in presence of 50 uM sodium orthovanadate efflux pump inhibitor; summary of the method: as §5
Streptococcus pneumoniae [18] = assay: Antibacterial activity against fluoroquinolone, dye-resistant Streptococcus pneumoniae M87 overexpressing patA, patB by standardized agar doubling dilution method in presence of 20 ug/ml reserpine efflux pump inhibitor; summary of the method: as §5
Streptococcus pneumoniae [19] = assay: Antibacterial activity against Streptococcus pneumoniae M46A overexpressing patA, patB and inactivated patA with single mutation by standardized agar doubling dilution method in presence of 50 uM sodium orthovanadate efflux pump inhibitor; summary of the method: as §3
Streptococcus pneumoniae [20] = assay: Antibacterial activity against fluoroquinolone, dye-susceptible Streptococcus pneumoniae M295 S overexpressing patA, patB by standardized agar doubling dilution method; summary of the method: as §5
Streptococcus pneumoniae [21] = assay: Antibacterial activity against fluoroquinolone, dye-resistant Streptococcus pneumoniae M42 overexpressing patA, patB by standardized agar doubling dilution method; summary of the method: as §5
Streptococcus pneumoniae [22] = assay: Antibacterial activity against Streptococcus pneumoniae M87B overexpressing patA, patB and inactivated patB with single mutation by standardized agar doubling dilution method; summary of the method: as §2
Streptococcus pneumoniae [23] = assay: Antibacterial activity against Streptococcus pneumoniae M302 overexpressing patA, patB and inactivated patA with single mutation by standardized agar doubling dilution method in presence of 20 ug/ml reserpine efflux pump inhibitor; summary of the method: as §1
Streptococcus pneumoniae [24] = assay: Antibacterial activity against Streptococcus pneumoniae M315 overexpressing patA, patB and inactivated patA with single mutation by standardized agar doubling dilution method; summary of the method: as §1
Streptococcus pneumoniae [25] = assay: Antibacterial activity against fluoroquinolone, dye-resistant Streptococcus pneumoniae M87 overexpressing patA, patB by standardized agar doubling dilution method in presence of 50 uM sodium orthovanadate efflux pump inhibitor; summary of the method: as §5
Streptococcus pneumoniae [26] = assay: Antibacterial activity against Streptococcus pneumoniae M306 overexpressing patA, patB and inactivated patB with single mutation by standardized agar doubling dilution method in presence of 20 ug/ml reserpine efflux pump inhibitor; summary of the method: as §1
Streptococcus pneumoniae [27] = assay: Antibacterial activity against fluoroquinolone, dye-susceptible Streptococcus pneumoniae by standardized agar doubling dilution method in presence of 50 uM sodium orthovanadate efflux pump inhibitor; summary of the method: as §5
Streptococcus pneumoniae [28] = assay: Antibacterial activity against Streptococcus pneumoniae M50B overexpressing patA, patB and inactivated patB with single mutation by standardized agar doubling dilution method in presence of 50 uM sodium orthovanadate efflux pump inhibitor; summary of the method: as §3
Streptococcus pneumoniae [29] = assay: Antibacterial activity against Streptococcus pneumoniae M46A overexpressing patA, patB and inactivated patA with single mutation by standardized agar doubling dilution method in presence of 20 ug/ml reserpine efflux pump inhibitor
Summary of the method: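 MICs were determined by BSAC agar doubling dilution in the presence of reserpine at 20 μg/ml. Strains were grown in BHI broth for 24 h at 37°C in 5% CO2, with R6 as control. Synergy was defined as an MIC drop of ≥2 dilutions with the inhibitor.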

Compound	MIC (Streptococcus pneumoniae [1]) [µg/mL]	MIC (Streptococcus pneumoniae [2]) [µg/mL]	MIC (Streptococcus pneumoniae [3]) [µg/mL]	MIC (Streptococcus pneumoniae [4]) [µg/mL]	MIC (Streptococcus pneumoniae [5]) [µg/mL]	MIC (Streptococcus pneumoniae [6]) [µg/mL]	MIC (Streptococcus pneumoniae [7]) [µg/mL]	MIC (Streptococcus pneumoniae [8]) [µg/mL]	MIC (Streptococcus pneumoniae [9]) [µg/mL]	MIC90 (Streptococcus pneumoniae [10]) [µg/mL]	MIC (Streptococcus pneumoniae [11]) [µg/mL]	MIC90 (Streptococcus pneumoniae [12]) [µg/mL]	MIC (Streptococcus pneumoniae [13]) [µg/mL]	MIC (Streptococcus pneumoniae [14]) [µg/mL]	MIC (Streptococcus pneumoniae [15]) [µg/mL]	MIC (Streptococcus pneumoniae [16]) [µg/mL]	MIC (Streptococcus pneumoniae [17]) [µg/mL]	MIC (Streptococcus pneumoniae [18]) [µg/mL]	MIC (Streptococcus pneumoniae [19]) [µg/mL]	MIC (Streptococcus pneumoniae [20]) [µg/mL]	other results
O=C(O)c1cn(C2CC2)c2cc(N3CCNCC3)c(F)cc2c1=O [CIPROFLOXACIN]	1	8 (≈ 24.1 µM)	8	0.12	8	8 (≈ 24.1 µM)	0.12	2	2 (≈ 6.04 µM)	4	4 (≈ 12.1 µM)	0.5	8 (≈ 24.1 µM)	8	4 (≈ 12.1 µM)	1	8	8	0.12	1 (≈ 3.02 µM)	MIC (Streptococcus pneumoniae [21]): 64 µg/mL (≈ 193 µM); MIC (Streptococcus pneumoniae [22]): 8 µg/mL (≈ 24.1 µM); MIC (Streptococcus pneumoniae [23]): 4 µg/mL; MIC (Streptococcus pneumoniae [24]): 2 µg/mL (≈ 6.04 µM); MIC (Streptococcus pneumoniae [25]): 16 µg/mL; MIC (Streptococcus pneumoniae [26]): 4 µg/mL; MIC90 (Streptococcus pneumoniae [27]): 0.5 µg/mL; MIC (Streptococcus pneumoniae [28]): 4 µg/mL; MIC (Streptococcus pneumoniae [29]): 0.12 µg/mL
CC[n+]1c(-c2ccccc2)c2cc(N)ccc2c2ccc(N)cc21.[Br-] [HOMIDIUM BROMIDE]	0.12	0.5	0.5	0.25	0.5	0.5	1	0.12	8	0.5	16	0.25	4	0.5	4	0.5	2	0.5	0.5	2	MIC (Streptococcus pneumoniae [21]): 8 µg/mL; MIC (Streptococcus pneumoniae [22]): 0.5 µg/mL; MIC (Streptococcus pneumoniae [23]): 0.5 µg/mL; MIC (Streptococcus pneumoniae [24]): 0.25 µg/mL; MIC (Streptococcus pneumoniae [25]): 1 µg/mL; MIC (Streptococcus pneumoniae [26]): 0.5 µg/mL; MIC90 (Streptococcus pneumoniae [27]): 0.25 µg/mL; MIC (Streptococcus pneumoniae [28]): 0.5 µg/mL; MIC (Streptococcus pneumoniae [29]): 0.5 µg/mL
